Here are results for one compound from ChEMBL document CHEMBL4118073, “Evaluation of the antidepressant therapeutic potential of isocyanine and pseudoisocyanine analogues of the organic cation decynium-22” (Eur J Med Chem, 2017).

Data set [1] deals with Mus musculus. As to the kind of experiment: Anti-depressant-like activity in mouse assessed as time spent immobile at 3.2 mg/kg, ip administered 60 mins prior to testing measured for 6 mins by tail suspension test (reference value: 186.9 +/- 13.2 secs). It is filed as functional.
The test system of data set [2] is Mus musculus. As to the kind of experiment: Toxicity in mouse assessed as suppression of locomotion at 10 mg/kg, ip measured for 5 mins. Type of data set: organism-based. Conditions: in vivo.
Data set [3] deals with T1, alpha1 adrenoceptor (Mus musculus, UniProt P97714+P97717+P97718).
T1 sequence (P97714 whole entry): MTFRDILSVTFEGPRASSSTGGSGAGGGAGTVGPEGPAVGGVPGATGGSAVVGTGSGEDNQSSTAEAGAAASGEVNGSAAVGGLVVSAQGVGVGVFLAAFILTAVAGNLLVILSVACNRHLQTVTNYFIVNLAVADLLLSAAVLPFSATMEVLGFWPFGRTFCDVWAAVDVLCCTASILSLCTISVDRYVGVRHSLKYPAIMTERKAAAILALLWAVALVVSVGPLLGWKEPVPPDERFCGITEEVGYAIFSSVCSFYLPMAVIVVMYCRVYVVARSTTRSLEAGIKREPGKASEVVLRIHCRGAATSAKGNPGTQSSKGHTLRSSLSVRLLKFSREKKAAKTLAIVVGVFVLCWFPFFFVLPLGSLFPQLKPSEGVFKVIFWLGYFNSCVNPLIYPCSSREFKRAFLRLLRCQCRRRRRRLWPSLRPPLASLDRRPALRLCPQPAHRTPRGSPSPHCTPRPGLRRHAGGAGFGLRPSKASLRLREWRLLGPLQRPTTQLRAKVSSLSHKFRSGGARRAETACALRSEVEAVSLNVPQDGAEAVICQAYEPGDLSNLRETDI
T1 sequence (P97717 whole entry): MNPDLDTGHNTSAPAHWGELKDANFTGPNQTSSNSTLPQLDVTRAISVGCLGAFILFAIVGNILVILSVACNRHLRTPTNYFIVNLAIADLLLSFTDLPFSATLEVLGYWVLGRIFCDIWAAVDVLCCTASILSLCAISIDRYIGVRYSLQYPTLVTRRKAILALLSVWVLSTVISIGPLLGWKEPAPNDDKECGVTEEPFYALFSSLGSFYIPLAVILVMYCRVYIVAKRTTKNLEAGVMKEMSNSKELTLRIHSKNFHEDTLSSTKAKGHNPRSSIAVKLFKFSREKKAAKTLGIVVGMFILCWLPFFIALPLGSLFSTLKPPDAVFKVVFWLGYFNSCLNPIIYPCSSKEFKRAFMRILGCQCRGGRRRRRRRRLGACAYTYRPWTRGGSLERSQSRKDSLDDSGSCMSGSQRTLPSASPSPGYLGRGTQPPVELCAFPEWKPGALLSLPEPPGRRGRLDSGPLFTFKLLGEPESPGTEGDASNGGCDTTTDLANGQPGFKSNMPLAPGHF
T1 sequence (P97718 whole entry): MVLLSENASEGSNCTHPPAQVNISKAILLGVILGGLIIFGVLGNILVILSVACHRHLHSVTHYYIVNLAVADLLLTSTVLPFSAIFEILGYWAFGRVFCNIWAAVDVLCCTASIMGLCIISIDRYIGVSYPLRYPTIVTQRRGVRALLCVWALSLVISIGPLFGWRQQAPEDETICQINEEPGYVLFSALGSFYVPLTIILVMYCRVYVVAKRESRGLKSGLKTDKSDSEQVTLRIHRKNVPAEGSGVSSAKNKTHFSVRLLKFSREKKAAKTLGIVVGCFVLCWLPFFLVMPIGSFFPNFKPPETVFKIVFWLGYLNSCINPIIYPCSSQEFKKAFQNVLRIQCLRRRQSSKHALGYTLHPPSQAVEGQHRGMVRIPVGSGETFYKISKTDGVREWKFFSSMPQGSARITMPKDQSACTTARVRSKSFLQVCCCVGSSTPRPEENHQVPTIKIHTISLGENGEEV
As to the kind of experiment: Displacement of [3H]prazosin from alpha1 adrenoceptor in C57BL/6 mouse hippocampal homogenates assessed as remaining receptor bound [3H]prazosin levels at 0.01 uM after 40 mins by liquid scintillation counting method relative to control. The following applies: probe [3H]prazosin, read-out: Activity. A digest of the protocol: (§1)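 Mouse hippocampal homogenate incubated with 1.5 nM [³H]prazosin and competing ligand across a concentration series. Bound radioligand was expressed as displacement relative to control. IC₅₀ was obtained from non-linear regression fitting of concentration-effect curves, and curve fits were compared with tamsulosin.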

The target in data set [4] is T1, alpha1 adrenoceptor. As to the kind of experiment: Displacement of [3H]prazosin from alpha1 adrenoceptor in C57BL/6 mouse hippocampal homogenates assessed as remaining receptor bound [3H]prazosin levels at 0.003 uM after 40 mins by liquid scintillation counting method relative to control. Conditions: probe [3H]prazosin, read-out: Activity. A digest of the protocol: as §1

Data set [5] deals with T1, alpha1 adrenoceptor. The experiment in a line: Displacement of [3H]prazosin from alpha1 adrenoceptor in C57BL/6 mouse hippocampal homogenates assessed as remaining receptor bound [3H]prazosin levels at 30 uM after 40 mins by liquid scintillation counting method relative to control. The following applies: probe [3H]prazosin, read-out: Activity. The procedure, abridged: as §1

For data set [6], the system named is Mus musculus. As to the kind of experiment: Toxicity in mouse assessed as suppression of locomotion at 0.1 mg/kg, ip measured for 5 mins. Type of data set: organism-based. The following applies: in vivo.
The target in data set [7] is T1, alpha1 adrenoceptor. As to the kind of experiment: Displacement of [3H]prazosin from alpha1 adrenoceptor in C57BL/6 mouse hippocampal homogenates assessed as remaining receptor bound [3H]prazosin levels at 10 uM after 40 mins by liquid scintillation counting method relative to control. Conditions: probe [3H]prazosin, read-out: Activity. A digest of the protocol: as §1

For data set [8], the target named is T1, alpha1 adrenoceptor. As to the kind of experiment: Displacement of [3H]prazosin from alpha1 adrenoceptor in C57BL/6 mouse hippocampal homogenates assessed as remaining receptor bound [3H]prazosin levels at 1 uM after 40 mins by liquid scintillation counting method relative to control. The following applies: probe [3H]prazosin, read-out: Activity. A digest of the protocol: as §1

Data set [9] concerns the target T1, alpha1 adrenoceptor. The experiment in a line: Displacement of [3H]prazosin from alpha1 adrenoceptor in C57BL/6 mouse hippocampal homogenates assessed as remaining receptor bound [3H]prazosin levels at 100 uM after 40 mins by liquid scintillation counting method relative to control. The following applies: probe [3H]prazosin, read-out: Activity. The procedure, abridged:
as §1

The target of data set [10] is T1, alpha1 adrenoceptor. As to the kind of experiment: Displacement of [3H]prazosin from alpha1 adrenoceptor in C57BL/6 mouse hippocampal homogenates assessed as remaining receptor bound [3H]prazosin levels at 0.03 uM after 40 mins by liquid scintillation counting method relative to control. The following applies: probe [3H]prazosin, read-out: Activity. A digest of the protocol: as §1

The target in data set [11] is T1, alpha1 adrenoceptor. The experiment in a line: Displacement of [3H]prazosin from alpha1 adrenoceptor in C57BL/6 mouse hippocampal homogenates assessed as remaining receptor bound [3H]prazosin levels at 0.1 uM after 40 mins by liquid scintillation counting method relative to control. Conditions: probe [3H]prazosin, read-out: Activity. The procedure, abridged:
as §1

Data set [12] concerns the target T1, alpha1 adrenoceptor. The experiment in a line: Displacement of [3H]prazosin from alpha1 adrenoceptor in C57BL/6 mouse hippocampal homogenates assessed as remaining receptor bound [3H]prazosin levels at 0.3 uM after 40 mins by liquid scintillation counting method relative to control. Conditions: probe [3H]prazosin, read-out: Activity. A digest of the protocol:
as §1

For data set [13], the target named is T1, alpha1 adrenoceptor. The experiment in a line: Displacement of [3H]prazosin from alpha1 adrenoceptor in C57BL/6 mouse hippocampal homogenates assessed as remaining receptor bound [3H]prazosin levels at 0.001 uM after 40 mins by liquid scintillation counting method relative to control. Conditions: probe [3H]prazosin, read-out: Activity. The procedure, abridged:
as §1

The subject of data set [14] is Mus musculus. The experiment in a line: Toxicity in mouse assessed as suppression of locomotion at 1 mg/kg, ip measured for 5 mins. It is filed as organism-based. The following applies: in vivo.
The subject of data set [15] is Mus musculus. The experiment in a line: Anti-depressant-like activity in mouse assessed as time spent immobile at 0.1 mg/kg, ip administered 60 mins prior to testing measured for 6 mins by tail suspension test (reference value: 186.9 +/- 13.2 secs). It is filed as functional.
Data set [16] has as its target T1, alpha1 adrenoceptor. As to the kind of experiment: Displacement of [3H]prazosin from alpha1 adrenoceptor in C57BL/6 mouse hippocampal homogenates assessed as remaining receptor bound [3H]prazosin levels at 3 uM after 40 mins by liquid scintillation counting method relative to control. Conditions: probe [3H]prazosin, read-out: Activity. A digest of the protocol: as §1

The target of data set [17] is T1, alpha1 adrenoceptor. As to the kind of experiment: Displacement of [3H]prazosin from alpha1 adrenoceptor in C57BL/6 mouse hippocampal homogenates assessed as remaining receptor bound [3H]prazosin levels at 0.0001 uM after 40 mins by liquid scintillation counting method relative to control. Conditions: probe [3H]prazosin, read-out: Activity. A digest of the protocol:
as §1

Data set [18] relates to Mus musculus. As to the kind of experiment: Anti-depressant-like activity in mouse assessed as time spent immobile at 1 mg/kg, ip administered 60 mins prior to testing measured for 6 mins by tail suspension test (reference value: 186.9 +/- 13.2 secs). Type of data set: functional.
Data set [19] concerns the target T2, Alpha-1 adrenergic receptor (Mus musculus, UniProt P97714+P97717+P97718).
T2 sequence (P97714 whole entry): T1 sequence (P97714 whole entry)
T2 sequence (P97717 whole entry): T1 sequence (P97717 whole entry)
T2 sequence (P97718 whole entry): T1 sequence (P97718 whole entry)
The experiment in a line: Displacement of [3H]prazosin from alpha1 adrenoceptor in C57BL/6 mouse hippocampal homogenates after 40 mins by liquid scintillation counting method. A digest of the protocol:
as §1

For the compound `CCN1/C(=C/c2ccc3cc(I)ccc3[n+]2CC)C=Cc2ccccc21.[I-]`, the Time in data set [1] was 167.6 s; in data set [15] it was 183 s; in data set [18], 184.5 s. Moreover, the Activity entry in data set [2], in [6] and in data set [14] was “Non-Toxic” in each case. Besides, in data set [3], the activity at 40 min, 0.01 µM turned out to be 98.3%. In data set [4], the activity at 40 min, 0.003 µM stood at 130%. In addition, in data set [5], the activity at 40 min, 30 µM is -3%. Also, the activity at 40 min, 10 µM in data set [7] was -2.8%. Besides, the activity at 40 min, 1 µM in data set [8] is 39.3%. The activity at 40 min, 100 µM in data set [9] was found to be 12.3%. The activity at 40 min, 0.03 µM in data set [10] came out at 119%. For the same compound, in [11], the activity at 40 min, 0.1 µM stood at 96%. In data set [12], the activity at 40 min, 0.3 µM worked out at 94%. Moreover, the activity at 40 min, 0.001 µM in [13] worked out at 111%. Further, in [16], the activity at 40 min, 3 µM stood at 52%. For the same compound, in data set [17], the activity at 40 min, 0.0001 µM stood at 100%. This compound also returned a half-maximal inhibitory concentration (IC50) in [19] of 0.711 µM.
